Source: ChEMBL document CHEMBL2346654, “Discovery of biological evaluation of pyrazole/imidazole amides as mGlu5 receptor negative allosteric modulators” (Bioorg Med Chem Lett, 2013)
Calls of active or inactive are those of the source. The rule behind the calls is not given here.

How the values were obtained:
[1] = target: T1, Metabotropic glutamate receptor 5 (Homo sapiens, UniProt P41594); assay: Negative allosteric modulation of human mGluR5 expressed in HEK293 cells assessed as calcium mobilization at 10 uM by FLIPR assay; type: functional, cell-based
Target sequence in this assay (P41594 21-1212 limits assumed): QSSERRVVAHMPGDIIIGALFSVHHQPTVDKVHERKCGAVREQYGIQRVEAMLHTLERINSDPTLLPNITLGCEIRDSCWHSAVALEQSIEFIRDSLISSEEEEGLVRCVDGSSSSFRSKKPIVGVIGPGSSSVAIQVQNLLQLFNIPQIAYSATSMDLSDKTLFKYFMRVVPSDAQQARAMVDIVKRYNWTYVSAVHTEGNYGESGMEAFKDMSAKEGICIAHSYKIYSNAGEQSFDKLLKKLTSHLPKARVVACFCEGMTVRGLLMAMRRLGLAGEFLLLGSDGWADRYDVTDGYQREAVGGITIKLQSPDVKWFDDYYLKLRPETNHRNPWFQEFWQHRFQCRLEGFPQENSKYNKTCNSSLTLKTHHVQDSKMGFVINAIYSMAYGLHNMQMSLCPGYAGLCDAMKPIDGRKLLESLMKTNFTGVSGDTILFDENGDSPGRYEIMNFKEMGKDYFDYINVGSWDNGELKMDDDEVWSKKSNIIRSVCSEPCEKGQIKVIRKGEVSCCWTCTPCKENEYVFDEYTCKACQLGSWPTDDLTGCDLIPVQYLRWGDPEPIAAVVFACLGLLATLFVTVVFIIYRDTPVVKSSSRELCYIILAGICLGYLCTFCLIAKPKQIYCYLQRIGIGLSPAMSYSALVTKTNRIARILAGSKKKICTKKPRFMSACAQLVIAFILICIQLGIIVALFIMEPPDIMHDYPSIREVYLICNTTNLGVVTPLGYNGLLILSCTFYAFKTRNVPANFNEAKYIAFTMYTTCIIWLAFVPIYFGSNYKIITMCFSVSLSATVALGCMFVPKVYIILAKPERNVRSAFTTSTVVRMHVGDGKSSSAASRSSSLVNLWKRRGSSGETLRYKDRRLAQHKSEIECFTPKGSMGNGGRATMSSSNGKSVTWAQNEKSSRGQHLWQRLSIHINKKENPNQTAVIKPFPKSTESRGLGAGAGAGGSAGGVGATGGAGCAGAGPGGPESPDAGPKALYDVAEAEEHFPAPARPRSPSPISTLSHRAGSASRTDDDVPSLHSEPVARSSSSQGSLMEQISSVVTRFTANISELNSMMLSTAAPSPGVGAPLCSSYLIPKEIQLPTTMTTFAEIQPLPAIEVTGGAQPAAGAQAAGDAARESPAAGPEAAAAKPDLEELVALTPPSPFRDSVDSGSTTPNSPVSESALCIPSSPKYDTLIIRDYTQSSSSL

Mus musculus [2] = assay: Toxicity in ICR mouse assessed as induction of locomotor activity at 1 to 30 mg/kg, ip; type: organism-based; design: dose 1-30 mg/kg, route intraperitoneal; conditions: in vivo
Outline: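 Locomotor activity tests in mice, run to separate antidepressant effect from hyperactivity. Compound given intraperitoneally over a dose range of 1 mg/kg to 30 mg/kg.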

[3] = Half life in human liver microsomes; conditions: liver microsomes
[4] = Oral bioavailability in mouse; type: ADME, organism-based; conditions: in vivo
Outline: (§1)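 Oral bioavailability (F) determined in mice and rats. Dosing vehicle 5% DMSO + 5% Cremophore.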

[5] = Oral bioavailability in rat; type: ADME, organism-based; conditions: in vivo; outline: as §1
Mus musculus [6] = assay: Antidepressant activity in ip dosed ICR mouse assessed as decrease in immobility time administered 1 hr before test measured for 4 mins following training for 2 mins by forced swimming test
Mus musculus [7] = assay: Antidepressant activity in ICR mouse assessed as decrease in immobility time at 10 mg/kg, po administered 1 hr before test measured for 4 mins following training for 2 mins by forced swimming test; type: functional; design: scale not given: the % may be the effect or the level left
Outline: (§2)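 Mouse forced swim test: ICR mice dosed orally 1 h before testing; 2 min training, then immobility duration recorded over 4 min. Activity expressed as % decrease in immobility duration. Mean ± SEM, n = 8; Dunnett's multiple comparisons after one-way ANOVA (p < 0.05).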

[8] = Half life in rat liver microsomes; conditions: liver microsomes
[9] = Half life in mouse liver microsomes; conditions: liver microsomes
Rattus norvegicus = assay: Antidepressant activity in rat assessed as decrease in immobility time at 10 mg/kg, ip by forced swimming test; type: functional; design: scale not given: the % may be the effect or the level left; conditions: route intraperitoneal
Outline: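 Rat forced swim test with intraperitoneal dosing at 10 mg/kg. Read-out is % decrease in immobility duration. Dosing vehicle 5% DMSO + 5% Cremophore.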

[10] = target: T1, Metabotropic glutamate receptor 5; assay: Negative allosteric modulation of human mGluR5 expressed in HEK293 cells assessed as calcium mobilization by FLIPR assay; type: functional, cell-based
Target sequence in this assay (P41594 whole entry): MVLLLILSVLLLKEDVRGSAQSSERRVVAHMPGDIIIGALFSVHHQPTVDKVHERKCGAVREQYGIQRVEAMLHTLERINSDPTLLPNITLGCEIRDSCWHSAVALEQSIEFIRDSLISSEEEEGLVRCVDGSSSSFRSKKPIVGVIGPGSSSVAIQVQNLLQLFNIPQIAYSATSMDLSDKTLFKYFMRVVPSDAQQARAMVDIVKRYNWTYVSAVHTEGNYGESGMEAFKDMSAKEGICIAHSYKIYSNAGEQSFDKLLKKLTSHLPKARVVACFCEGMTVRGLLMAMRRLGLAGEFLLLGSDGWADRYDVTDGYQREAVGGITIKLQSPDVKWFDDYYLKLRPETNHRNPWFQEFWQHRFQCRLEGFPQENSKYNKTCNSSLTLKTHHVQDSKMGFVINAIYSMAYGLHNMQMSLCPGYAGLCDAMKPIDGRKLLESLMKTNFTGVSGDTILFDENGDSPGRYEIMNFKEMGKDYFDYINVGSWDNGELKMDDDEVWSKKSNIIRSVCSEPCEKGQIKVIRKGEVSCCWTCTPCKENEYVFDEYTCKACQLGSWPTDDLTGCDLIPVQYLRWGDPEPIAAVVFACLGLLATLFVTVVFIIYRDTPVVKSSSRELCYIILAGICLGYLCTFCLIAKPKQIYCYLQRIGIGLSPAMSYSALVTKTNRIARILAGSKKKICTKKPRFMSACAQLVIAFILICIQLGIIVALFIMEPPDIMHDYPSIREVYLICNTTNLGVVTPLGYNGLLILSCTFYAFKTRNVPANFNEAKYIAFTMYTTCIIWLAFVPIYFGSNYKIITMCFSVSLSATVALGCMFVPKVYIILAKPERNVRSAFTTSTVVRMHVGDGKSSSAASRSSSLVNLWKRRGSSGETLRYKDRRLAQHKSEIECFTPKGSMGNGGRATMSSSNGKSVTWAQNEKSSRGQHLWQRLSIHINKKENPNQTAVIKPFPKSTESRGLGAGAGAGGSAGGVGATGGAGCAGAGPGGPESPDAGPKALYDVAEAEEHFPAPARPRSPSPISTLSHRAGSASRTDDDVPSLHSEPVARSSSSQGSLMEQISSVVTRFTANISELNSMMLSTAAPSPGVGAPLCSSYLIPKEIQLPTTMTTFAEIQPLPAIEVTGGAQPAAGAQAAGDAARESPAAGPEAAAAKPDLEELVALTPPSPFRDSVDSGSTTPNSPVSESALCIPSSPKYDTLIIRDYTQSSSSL

[11] = target: T1, Metabotropic glutamate receptor 5; assay: Negative allosteric modulation of human mGluR5 expressed in HEK293 cells assessed as calcium mobilization at 2 uM by FLIPR assay; type: functional, cell-based
Target sequence in this assay (P41594 21-1212 limits assumed): as the sequence (P41594 21-1212 limits assumed) above

Cytochrome P450 1A2 = Cytochrome P450 1A2 (Homo sapiens, UniProt P05177); assay: Inhibition of CYP1A2 (unknown origin) at 10 uM; type: ADME
Sequence of Cytochrome P450 1A2 (P05177 whole entry): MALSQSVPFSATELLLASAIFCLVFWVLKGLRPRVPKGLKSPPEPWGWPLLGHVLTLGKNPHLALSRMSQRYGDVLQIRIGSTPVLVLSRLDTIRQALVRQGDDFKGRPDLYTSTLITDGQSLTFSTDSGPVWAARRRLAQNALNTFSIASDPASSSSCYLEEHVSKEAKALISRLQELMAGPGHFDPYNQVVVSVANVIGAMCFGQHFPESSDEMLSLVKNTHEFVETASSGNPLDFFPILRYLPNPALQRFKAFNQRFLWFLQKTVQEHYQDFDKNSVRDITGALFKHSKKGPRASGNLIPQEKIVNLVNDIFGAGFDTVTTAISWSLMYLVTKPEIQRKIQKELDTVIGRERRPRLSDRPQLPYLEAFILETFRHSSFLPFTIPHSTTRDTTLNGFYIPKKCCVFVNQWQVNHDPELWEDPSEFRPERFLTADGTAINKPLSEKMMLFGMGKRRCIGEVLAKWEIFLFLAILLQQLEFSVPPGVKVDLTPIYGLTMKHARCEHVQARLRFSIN

hERG (KCNH2) = hERG (KCNH2) (Homo sapiens, UniProt Q12809); assay: Inhibition of human ERG at 10 uM
[12] = Ratio of drug level in brain to plasma in Sprague-Dawley rat at 10 mg/kg, ip after 1 hr; type: ADME, organism-based; design: dose 10 mg/kg, route intraperitoneal; conditions: brain and plasma, read-out: BPR
Outline: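 Sprague–Dawley rats given a single 10 mg/kg intraperitoneal dose. Plasma and brain concentrations measured 1 h after dosing and expressed as a brain/plasma ratio.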

[13] = target: Metabotropic glutamate receptor 1 (Homo sapiens) (UniProt Q13255); assay: Inhibition of mGluR1 (unknown origin) at 10 uM
Cytochrome P450 2D6 = Cytochrome P450 2D6 (Homo sapiens, UniProt P10635); assay: Inhibition of CYP2D6 (unknown origin) at 10 uM; type: ADME
Cytochrome P450 3A4 = Cytochrome P450 3A4 (Homo sapiens, UniProt P08684); assay: Inhibition of CYP3A4 (unknown origin) at 10 uM; type: ADME
[14] = Intrinsic clearance in human hepatocytes assessed per 10^6 cells; type: ADME, cell-based, Hepatocyte; conditions: read-out: CLH
Cytochrome P450 2C19 = Cytochrome P450 2C19 (Homo sapiens, UniProt P33261); assay: Inhibition of CYP2C19 (unknown origin) at 10 uM; type: ADME
Sequence of Cytochrome P450 2C19 (P33261 whole entry): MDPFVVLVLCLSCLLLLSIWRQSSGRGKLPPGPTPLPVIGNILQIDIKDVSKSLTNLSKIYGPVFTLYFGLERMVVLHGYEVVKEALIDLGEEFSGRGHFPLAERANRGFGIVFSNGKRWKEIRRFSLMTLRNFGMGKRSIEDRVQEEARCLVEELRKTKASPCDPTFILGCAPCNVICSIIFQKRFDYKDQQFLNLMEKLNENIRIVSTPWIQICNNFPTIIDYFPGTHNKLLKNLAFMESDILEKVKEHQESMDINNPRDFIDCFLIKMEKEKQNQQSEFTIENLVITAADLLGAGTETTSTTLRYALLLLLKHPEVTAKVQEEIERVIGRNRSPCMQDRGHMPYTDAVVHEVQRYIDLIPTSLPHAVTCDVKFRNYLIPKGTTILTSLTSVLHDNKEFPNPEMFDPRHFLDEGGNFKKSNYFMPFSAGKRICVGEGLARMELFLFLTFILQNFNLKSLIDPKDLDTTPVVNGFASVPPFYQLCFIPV

Cytochrome P450 2C9 = Cytochrome P450 2C9 (Homo sapiens, UniProt P11712); assay: Inhibition of CYP2C9 (unknown origin) at 10 uM; type: ADME
[15] = Half life in rat plasma; type: ADME, cell-free
[16] = target: Sodium-dependent noradrenaline transporter (Homo sapiens) (UniProt P23975); assay: Inhibition of NET (unknown origin) at 10 uM
Sequence of Sodium-dependent noradrenaline transporter (Homo sapiens) (P23975 whole entry): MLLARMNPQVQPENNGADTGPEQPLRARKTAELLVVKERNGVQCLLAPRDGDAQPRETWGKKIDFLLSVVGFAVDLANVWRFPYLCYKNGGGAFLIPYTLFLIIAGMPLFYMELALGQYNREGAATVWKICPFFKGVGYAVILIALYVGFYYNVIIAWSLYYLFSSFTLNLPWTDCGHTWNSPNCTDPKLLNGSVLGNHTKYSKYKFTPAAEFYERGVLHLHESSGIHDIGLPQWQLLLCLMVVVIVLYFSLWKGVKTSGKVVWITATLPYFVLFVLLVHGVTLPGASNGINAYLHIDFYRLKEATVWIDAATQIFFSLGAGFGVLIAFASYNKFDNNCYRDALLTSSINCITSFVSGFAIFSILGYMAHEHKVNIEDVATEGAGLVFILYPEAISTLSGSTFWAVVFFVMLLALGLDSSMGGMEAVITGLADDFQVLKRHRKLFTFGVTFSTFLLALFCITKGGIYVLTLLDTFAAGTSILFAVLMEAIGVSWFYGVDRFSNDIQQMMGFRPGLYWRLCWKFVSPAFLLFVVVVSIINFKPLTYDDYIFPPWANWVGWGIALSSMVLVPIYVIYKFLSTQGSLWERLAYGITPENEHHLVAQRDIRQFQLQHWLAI

[17] = target: Histamine H1 receptor (Homo sapiens) (UniProt P35367); assay: Inhibition of histamine H1 receptor (unknown origin) at 10 uM
[18] = target: 5-hydroxytryptamine receptor 2C (Homo sapiens) (UniProt P28335); assay: Inhibition of 5-HT2C receptor (unknown origin) at 10 uM
Sequence of 5-hydroxytryptamine receptor 2C (Homo sapiens) (P28335 whole entry): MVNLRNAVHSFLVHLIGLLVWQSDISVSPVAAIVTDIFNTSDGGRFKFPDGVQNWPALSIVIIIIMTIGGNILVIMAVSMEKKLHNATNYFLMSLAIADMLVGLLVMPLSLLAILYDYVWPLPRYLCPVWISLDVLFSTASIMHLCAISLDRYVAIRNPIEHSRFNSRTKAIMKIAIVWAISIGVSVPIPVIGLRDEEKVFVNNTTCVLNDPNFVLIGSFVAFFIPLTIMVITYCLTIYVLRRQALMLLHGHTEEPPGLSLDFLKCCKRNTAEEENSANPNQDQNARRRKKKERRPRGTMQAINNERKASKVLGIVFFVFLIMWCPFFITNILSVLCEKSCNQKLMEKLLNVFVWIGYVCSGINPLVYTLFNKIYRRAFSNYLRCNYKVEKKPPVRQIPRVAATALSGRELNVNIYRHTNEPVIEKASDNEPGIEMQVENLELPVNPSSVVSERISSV

[19] = target: Amine oxidase [flavin-containing] B (Homo sapiens, UniProt P27338); assay: Inhibition of MAO-B (unknown origin) at 10 uM
[20] = target: Alpha-1D adrenergic receptor (Homo sapiens) (UniProt P25100); assay: Inhibition of adrenergic alpha1D receptor (unknown origin) at 10 uM
[21] = target: Adenosine receptor A2a (Homo sapiens) (UniProt P29274); assay: Inhibition of adenosine A2A receptor (unknown origin) at 10 uM
[22] = target: Amine oxidase [flavin-containing] A (Homo sapiens, UniProt P21397); assay: Inhibition of MAO-A (unknown origin) at 10 uM
[23] = target: Sodium-dependent dopamine transporter (Homo sapiens) (UniProt Q01959); assay: Inhibition of DAT (unknown origin) at 10 uM
[24] = target: Muscarinic acetylcholine receptor M1 (Homo sapiens) (UniProt P11229); assay: Inhibition of muscarinic M1 receptor (unknown origin) at 10 uM
Sequence of Muscarinic acetylcholine receptor M1 (Homo sapiens) (P11229 whole entry): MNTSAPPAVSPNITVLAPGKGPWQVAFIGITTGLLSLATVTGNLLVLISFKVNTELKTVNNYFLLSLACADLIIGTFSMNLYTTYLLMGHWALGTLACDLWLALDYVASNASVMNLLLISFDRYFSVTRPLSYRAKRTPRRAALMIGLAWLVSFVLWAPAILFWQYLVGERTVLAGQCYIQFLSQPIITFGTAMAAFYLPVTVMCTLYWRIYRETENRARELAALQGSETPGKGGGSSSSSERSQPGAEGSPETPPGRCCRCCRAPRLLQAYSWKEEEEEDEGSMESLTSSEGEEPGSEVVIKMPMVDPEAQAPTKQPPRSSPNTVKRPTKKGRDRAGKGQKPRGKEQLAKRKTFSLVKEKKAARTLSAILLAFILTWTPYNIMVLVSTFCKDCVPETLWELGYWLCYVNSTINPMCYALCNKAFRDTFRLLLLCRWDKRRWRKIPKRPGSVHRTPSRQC

Mus musculus [25] = assay: Antidepressant activity in ICR mouse assessed as decrease in immobility time at 50 mg/kg, po administered 1 hr before test measured for 4 mins following training for 2 mins by forced swimming test; type: functional; design: scale not given: the % may be the effect or the level left; outline: as §2
[26] = target: Muscarinic acetylcholine receptor M2 (Homo sapiens) (UniProt P08172); assay: Inhibition of muscarinic M2 receptor (unknown origin) at 10 uM
[27] = target: Sodium-dependent serotonin transporter (Homo sapiens) (UniProt P31645); assay: Inhibition of SERT (unknown origin) at 10 uM
[28] = target: T1, Metabotropic glutamate receptor 5; assay: Negative allosteric modulation of human mGluR5 expressed in HEK293 cells assessed as calcium mobilization at 1 uM by FLIPR assay; type: functional, cell-based
Target sequence in this assay (P41594 21-1212 limits assumed): as the sequence (P41594 21-1212 limits assumed) above

## Cc1cccc(NC(=O)c2nn(C)c(-c3ccccc3)c2-c2ccccc2)n1
[1]
  inhibition: 26%

## Cc1cccc(NC(=O)c2nn(C)c(-c3ccc(F)cc3)c2C)n1
Mus musculus [2]
  Activity: Non-toxic
[3]
  half-life: 1.37 h
[4]
  bioavailability: 31%
[5]
  bioavailability: < 2%
Mus musculus [6]
  ED50: 1.1 mg/kg
Mus musculus [7]
  Activity: 61.1%
[8]
  half-life: 0.933 h
[9]
  half-life: 0.6 h
Rattus norvegicus
  Activity: 10.9%
[10]
  IC50: 1.1 nM

## Cc1cccc(NC(=O)c2nn(C)c(OC3CCNCC3)c2C)n1
[11]
  inhibition: 5.6%

## Cc1nc(C(=O)Nc2ccnc(Cl)n2)c(C)n1-c1ccc(F)cc1
Cytochrome P450 1A2
  inhibition (INH): Not Active
[3]
  half-life: 4.72 h
hERG (KCNH2)
  inhibition at 10 µM: 13%
[12]
  Kp at 1 h: 1.63
[13]
  inhibition: 10%
Cytochrome P450 2D6
  inhibition (INH): Not Active
Mus musculus [7]
  Activity: 65.3%
Cytochrome P450 3A4
  inhibition (INH): Not Active
[8]
  half-life: 2.75 h
[14]
  hepatocyte CLint: 0.99 µL/min/1e6 cells
Cytochrome P450 2C19
  inhibition (INH): Not Active
Cytochrome P450 2C9
  inhibition (INH): Not Active
[9]
  half-life: 4.63 h
[10]
  IC50: 40.4 nM

## Cc1cccc(NC(=O)c2nn(C)c(-c3ccccc3)c2C)n1
[3]
  half-life: 1.1 h
[15]
  half-life: > 3 h
[16]
  inhibition: 63%
[17]
  inhibition: inactive
[18]
  inhibition: 66%
[19]
  inhibition (INH): Not Active
[20]
  inhibition: inactive
[21]
  inhibition: inactive
[22]
  inhibition (INH): Not Active
[23]
  inhibition: 60%
[8]
  half-life: 0.4 h
[24]
  inhibition: inactive
Mus musculus [25]
  Activity: 53.3%
[26]
  inhibition: inactive
[9]
  half-life: 0.3 h
[10]
  IC50: 4.4 nM
[27]
  inhibition: inactive

## Cc1cccc(NC(=O)c2nn(C)c(OC3CCN(C)CC3)c2C)n1
[28]
  inhibition: -7.7%

## Cc1cccc(NC(=O)c2cc(-c3ccccc3)n(C)n2)n1
[15]
  half-life: < 1 h
[10]
  IC50: 95 nM

## Cc1cccc(NC(=O)c2nn(C)c(OC3CCOCC3)c2C)n1
[28]
  inhibition: 11.6%

## Fc1ccc2nc(CCC#Cc3ccccn3)cn2c1 [DIPRAGLURANT]
Mus musculus [25]
  Activity: 44.3%
[10]
  IC50: 20 nM

## CCCc1c(C(=O)Nc2cccc(C)n2)nn(C)c1-c1ccccc1
[11]
  inhibition: 37%
